Data set [1] relates to Human alphaherpesvirus 1. The experiment in a line: Antiviral activity against ACV-resistant Herpes simplex virus 1 AR-29 infected in male Balb/c mouse assessed as change in epidermis thickness at 0.7% w/w applied topically 5 times a day at 3 hrs interval for 10 days measured on day 10 post infection by H and E staining based histological analysis. It counts as functional, organism-based.

Data set [2] is described as follows: Toxicity in Balb/c mouse infected with ACV-resistant Herpes simplex virus 1 AR-29 assessed as death at 0.7% w/w applied topically 5 times a day at 3 hrs interval for 10 days measured on day 10 post infection. The conditions noted are these: in vivo, topical_or_ocular.
For data set [3], the system named is Human alphaherpesvirus 1. In words: Antiviral activity against ACV-sensitive Herpes simplex virus 1 KOS infected in African green monkey Vero cells assessed as suppression of viral replication by measuring reduction in ICP4 production at 12.5 ug/ml measured after 24 hrs by immunofluorescence assay relative to control. It counts as functional, strain KOS. The arrangement: scale not given: the % may be the effect or the level left. In short, it runs like this: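 Vero cells on coverslips infected with HSV-1 KOS and given mangiferin 1.56–12.5 μg/mL at 0 h. At 24 h cells fixed in cold acetone, blocked with skim milk, stained with mouse anti-ICP4 and FITC anti-mouse IgG; 100 cells per coverslip scored by fluorescence microscopy. Inhibition relative to infected untreated cells; duplicate independent experiments.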

Data set [4] relates to Human alphaherpesvirus 1. In words: Antiviral activity against ACV-sensitive Herpes simplex virus 1 KOS infected in female Balb/c mouse assessed as change in epidermis thickness at 0.7% w/w applied topically 5 times a day at 3 hrs interval for 10 days measured on day 10 post infection by H and E staining based histological analysis. The conditions noted are these: strain KOS.

Data set [5] deals with Human alphaherpesvirus 1. In words: Antiviral activity against ACV-resistant Herpes simplex virus 1 AR-29 infected in African green monkey Vero cells assessed as inhibition of viral adsorption at 25 ug/mL preincubated for 30 mins and measured after 1 hr by plaque reduction assay relative to control. It counts as functional. The conditions noted are these: Human alphaherpesvirus 1, AR-29, Vero. In short, it runs like this: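 Vero cells pre-chilled 30 min at 4 °C, then given mangiferin (3.12–25 μg/mL) together with HSV-1 AR-29 (10^5 PFU/mL) for 1 h adsorption at 4 °C. Plaque reduction assay follows: nutrient agarose overlay with 25 mM MgCl2, 72 h at 37 °C/5% CO2, formaldehyde fixation, crystal violet stain. %VI = [1 − PFU treated/PFU virus control] × 100.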

Data set [6] concerns Human alphaherpesvirus 1. The experiment in a line: Antiviral activity against ACV-resistant Herpes simplex virus 1 AR-29 infected in African green monkey Vero cells assessed as suppression of viral replication by measuring reduction in ICP4 production at 12.5 ug/ml measured after 24 hrs by immunofluorescence assay relative to control. It counts as functional. The arrangement: scale not given: the % may be the effect or the level left. The essentials: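 Vero cells on coverslips, infected with HSV-1 AR-29 and given mangiferin (1.56–12.5 μg/mL) at 0 h. At 24 h they are acetone-fixed (−20 °C, 20 min) and blocked with 2% skim milk. Stained with mouse anti-ICP4 and FITC anti-mouse IgG. 100 cells per coverslip are scored by fluorescence microscopy, inhibition relative to infected untreated cells. Duplicate experiments.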

The source made the active and inactive calls. No cut-off for these calls is given here.

In general, inhibition refers to the percentage by which the read-out fell short of the control. Consider `O=c1c2cc(O)c(O)cc2oc2cc(O)c([C@@H]3O[C@H](CO)[C@@H](O)[C@H](O)[C@H]3O)c(O)c12` [MANGIFERIN], for which the outcome in the data set with Human alphaherpesvirus 1 [1] and with Human alphaherpesvirus 1 [4] was inactive. The values for the Activity result (in data set [2]; with Human alphaherpesvirus 1 [3]; with Human alphaherpesvirus 1 [6]) were “Non-Toxic”, 29.6% and 54.1%, respectively. In the data set on Human alphaherpesvirus 1 [5], the inhibition at 25 µg/mL was 74%.

The record behind these values is ChEMBL document CHEMBL4610063, “Mangiferin: A promising natural xanthone from Mangifera indica for the control of acyclovir - resistant herpes simplex virus 1 infection” (Bioorg Med Chem, 2020).
